Reference: ChEMBL document CHEMBL1123397, “Antiarrhythmic activity of 17 beta-aminoestratrienes. Comparison of 3-ols and 3-acetates with the corresponding 3-(3-amino-2-hydroxypropyl) ethers” (1986)
Values after ≈ are worked out from the molar mass of the structure shown. Active and inactive are the calls of the source. The calls are words filed in the database; no cut-off is given here.

How the values were obtained:
[1] = species: Cavia porcellus; assay: Concentration required to reduce maximum following frequencu (MFF) of isolated guinea pig atria by 25%; format: functional
How it was run: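 Guinea pig left atria in an organ bath of Krebs solution at 35 °C, gassed with carbogen, electrically driven, isometric contractions recorded. Drugs added cumulatively; maximum following frequency determined 6 min after each concentration. Concentration reducing MFF by 25% (EC25) calculated from six preparations.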

[2] = species: Mus musculus; assay: ED 50 value against aconitine-induced arrhythmias in mice; IA is Inactive; format: functional, organism-based
How it was run: (§1)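 Anaesthetised mice were given test compound intraperitoneally, then aconitine intravenously to induce arrhythmia. At least three doses were tested in separate groups (n = 6-10). ED50 is the dose raising the arrhythmogenic aconitine dose 50% above the control requirement.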

[3] = species: Rattus norvegicus; assay: Maximum increase in heart rate evoked by isoprenaline.; format: functional
How it was run: (§2)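 Test drug or vehicle was given i.v., and isoprenaline (10 µg/kg) 14 min later. Heart rate was read from the lead II ECG just before drug, at 14 min (pre-isoprenaline) and 1 min after isoprenaline. Compared by Student's t test; 7–12 animals per group; mean ± SEM.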

[4] = tested on: Rattus norvegicus; assay: Effect on heart rate after isoprenaline induced tachycardia in the anesthetized rat at 1 mg/kg dose; format: functional
How it was run: (§3)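 Same ligation protocol in anaesthetised male Wistar rats. Heart rate was taken from the lead II ECG at three points: just before i.v. drug or vehicle, 14 min after it (just before isoprenaline 10 μg/kg), and 1 min after isoprenaline. Pre vs post rates and isoprenaline responses vs controls were compared by Student's t test. Mean ± SEM of 7-12 observations.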

[5] = tested on: Rattus norvegicus; assay: Effective dose that antagonized arrhythmias evoked by coronary artery ligation in the rat was measured at 0.01 mg/kg dose; format: functional
[6] = tested on: Rattus norvegicus; assay: Effect on heart rate before isoprenaline induced tachycardia in the anesthetized rat at 1 mg/kg dose; format: functional; how it was run: as §3
[7] = tested on: Rattus norvegicus; assay: Compound was tested for antagonism of Ventricular Fibrilloflutter (VF) evoked by coronary artery ligation in the rat measured at 0.05 mg/kg dose; format: functional, Heart
How it was run: (§4)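 Male Wistar rats, anaesthetised and artificially ventilated, with left thoracotomy; silk suture under main left coronary artery. After stabilization, test drug or vehicle i.v.; 14 min later isoprenaline 10 μg/kg; 1 min after that the ligature was tightened and VF incidence recorded over 30 min. Carotid pressure and lead II ECG monitored continuously. 7-12 animals per group.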

[8] = tested on: Rattus norvegicus; assay: Compound was tested for antagonism of Ventricular Fibrilloflutter (VF) evoked by coronary artery ligation in the rat measured at 0.01 mg/kg dose; format: functional, Heart; conditions: dose 0.1 mg/kg; in the assay text read “0.1 mg/kg” for “0.01 mg/kg”; how it was run: as §4
[9] = tested on: Rattus norvegicus; assay: Compound was tested for antagonism of Ventricular Fibrilloflutter (VF) evoked by coronary artery ligation in the rat measured at 1 mg/kg dose; format: functional, Heart; how it was run: as §4
[10] = tested on: Rattus norvegicus; assay: Mean change in heart rate recorded 14 min after the administration of compound.; format: functional; how it was run: as §2
[11] = tested on: Rattus norvegicus; assay: Effect on heart rate on 1 min post isoprenaline induced tachycardia in the anesthetized rat at 1.0 mg/kg dose.; format: functional; how it was run: as §2
[12] = tested on: Rattus norvegicus; assay: Effect on heart rate on 1 min post isoprenaline induced tachycardia in the anesthetized rat at 2.0 mg/kg dose.; format: functional; how it was run: as §2
[13] = tested on: Rattus norvegicus; assay: Effect on heart rate before isoprenaline induced tachycardia in the anesthetized rat at 2 mg/kg dose; format: functional; how it was run: as §2
[14] = tested on: Rattus norvegicus; assay: Effect on heart rate after isoprenaline induced tachycardia in the anesthetized rat at 2 mg/kg dose; format: functional; how it was run: as §3
[15] = tested on: Rattus norvegicus; assay: Effective dose that antagonized arrhythmias evoked by coronary artery ligation in the rat was measured at 2.0 mg/kg dose; format: functional
[16] = tested on: Rattus norvegicus; assay: Antagonism of Ventricular Fibrilloflutter (VF) evoked by coronary artery ligation in the rat measured at 2 mg/kg dose; format: functional, Heart; how it was run: as §4
[17] = species: Mus musculus; assay: ED 50 value against aconitine-induced arrhythmias in mice; format: functional; how it was run: as §1
[18] = tested on: Rattus norvegicus; assay: Effective dose that antagonized arrhythmias evoked by coronary artery ligation in the rat was measured at 1.0 mg/kg dose; format: functional
[19] = tested on: Rattus norvegicus; assay: Compound was tested for antagonism of Ventricular Fibrilloflutter (VF) evoked by coronary artery ligation in the rat measured at 0.5 mg/kg dose; format: functional, Heart; how it was run: as §4
[20] = tested on: Rattus norvegicus; assay: Effect of teh compound on heart rate on 1 min post isoprenaline induced tachycardia in the anesthetized rat at 2.0 mg/kg dose.; format: functional; how it was run: as §3

| SMILES | EC25 [1] | ED50 [2] | Increase [3] | Heart rate [4] | ED50 [5] | Heart rate [6] | VF [7] | VF [8] | VF [9] | Change [10] | Heart rate [11] | Heart rate [12] | Heart rate [13] | Heart rate [14] | ED50 at 2 mg/kg [15] | VF [16] | ED50 [17] | ED50 [18] | VF [19] | Heart rate [20] |
| --- | --- | --- | --- | --- | --- | --- | --- | --- | --- | --- | --- | --- | --- | --- | --- | --- | --- | --- | --- | --- |
| CN(C)C1CC[C@H]2[C@@H]3CCc4cc(OCC(O)CNC(C)(C)C)ccc4[C@H]3CC[C@]12C (some centres not stated) | 24.1 µg/mL (≈ 56.2 µM) | inactive | 3.4% | 363 beats min-1 | 0.05 mg/kg | 390 beats min-1 | 38% | 25% | 0% | -6.9% | 376 beats min-1 |  |  |  |  |  |  |  |  |  |
| CNC1CC[C@H]2[C@@H]3CCc4cc(OCC(O)CNC(C)(C)C)ccc4[C@H]3CC[C@]12C (some centres not stated) | 25.8 µg/mL (≈ 62.2 µM) | inactive | 0% |  |  |  |  |  |  | -13.4% |  | 335 beats min-1 | 387 beats min-1 | 335 beats min-1 | < 2 mg/kg | 0% |  |  |  |  |
| CNC1[C@H](O)C[C@H]2[C@@H]3CCc4cc(OCC(O)CNC(C)C)ccc4[C@H]3CC[C@]12C (some centres not stated) | 21 µg/mL (≈ 50.4 µM) | inactive |  |  |  |  |  |  |  |  |  |  |  |  |  |  |  |  |  |  |
| CN(C)C1CC[C@H]2[C@@H]3CCc4cc(O)ccc4[C@H]3CC[C@]12C (some centres not stated) | 1.65 µg/mL (≈ 5.51 µM) |  |  |  |  |  |  |  |  |  |  |  |  |  |  |  | 4.4 mg/kg |  |  |  |
| CN(C)C1[C@H](O)C[C@H]2[C@@H]3CCc4cc(OCC(O)CNC(C)(C)C)ccc4[C@H]3CC[C@]12C (some centres not stated) | 17.1 µg/mL (≈ 38.5 µM) | inactive | 4.6% |  |  |  |  |  | 38% | -17.3% |  | 340 beats min-1 | 393 beats min-1 | 325 beats min-1 |  | 0% |  | 0.5 mg/kg | 44% |  |
| CC(C)NCC(O)COc1ccc2c(c1)CC[C@@H]1[C@@H]2CC[C@]2(C)C(N(C)C)CC[C@@H]12 (some centres not stated) | 16.1 µg/mL (≈ 38.8 µM) | inactive | 1.6% | 387 beats min-1 |  | 405 beats min-1 |  |  | 29% | -4.4% | 393 beats min-1 |  |  |  | < 1 mg/kg | 14% |  |  |  |  |
| CNC1CC[C@H]2[C@@H]3CCc4cc(OCC(O)CNC(C)C)ccc4[C@H]3CC[C@]12C (some centres not stated) | 11.9 µg/mL (≈ 29.7 µM) | inactive | 1% |  |  |  |  |  |  | -22.6% |  |  | 407 beats min-1 | 315 beats min-1 |  |  |  |  |  | 318 beats min-1 |
